The record followed here is ChEMBL document CHEMBL1150273, “Aza-peptidyl Michael acceptors. A new class of potent and selective inhibitors of asparaginyl endopeptidases (legumains) from evolutionarily diverse pathogens” (J Med Chem, 2008).

Activity calls are given as the source filed them. The calls are words filed in the database; no cut-off is given here.

The target of test [1] is T1, Clostripain (Clostridium histolyticum) (UniProt P09870).
T1 sequence (whole entry): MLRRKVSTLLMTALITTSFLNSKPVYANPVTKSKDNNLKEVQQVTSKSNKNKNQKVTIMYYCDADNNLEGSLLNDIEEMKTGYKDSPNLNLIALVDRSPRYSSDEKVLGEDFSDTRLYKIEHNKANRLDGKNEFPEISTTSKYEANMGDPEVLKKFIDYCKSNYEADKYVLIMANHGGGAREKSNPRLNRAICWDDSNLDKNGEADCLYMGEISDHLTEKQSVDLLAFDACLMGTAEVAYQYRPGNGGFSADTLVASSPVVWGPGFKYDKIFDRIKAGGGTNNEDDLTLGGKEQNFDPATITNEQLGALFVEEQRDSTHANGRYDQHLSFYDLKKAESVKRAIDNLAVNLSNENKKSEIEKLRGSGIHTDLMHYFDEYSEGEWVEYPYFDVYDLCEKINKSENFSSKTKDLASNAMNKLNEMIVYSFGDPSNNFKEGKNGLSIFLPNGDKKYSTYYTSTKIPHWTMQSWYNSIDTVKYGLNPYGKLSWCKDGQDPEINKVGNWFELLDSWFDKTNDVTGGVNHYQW
The test can be described thus: Inhibition of sClostridium histolyticum clostripain assessed as ratio of pseudo-first-order inhibition rate constant to inhibitor concentration. To be noted: Hathewaya histolytica. In short, it runs like this: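 Clostripain activated in 8 mM DTT, then incubated with inhibitor (DMSO) in 20 mM Tris-HCl, 10 mM CaCl2, 0.005% Brij 35, 2 mM DTT, pH 7.6; aliquots taken at intervals into buffer with Cbz-Phe-Arg-AMC; fluorescence at 465 nm; pseudo-first-order kinetics.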

The target in test [2] is T2, Papain (Carica papaya) (UniProt P00784).
T2 sequence (whole entry): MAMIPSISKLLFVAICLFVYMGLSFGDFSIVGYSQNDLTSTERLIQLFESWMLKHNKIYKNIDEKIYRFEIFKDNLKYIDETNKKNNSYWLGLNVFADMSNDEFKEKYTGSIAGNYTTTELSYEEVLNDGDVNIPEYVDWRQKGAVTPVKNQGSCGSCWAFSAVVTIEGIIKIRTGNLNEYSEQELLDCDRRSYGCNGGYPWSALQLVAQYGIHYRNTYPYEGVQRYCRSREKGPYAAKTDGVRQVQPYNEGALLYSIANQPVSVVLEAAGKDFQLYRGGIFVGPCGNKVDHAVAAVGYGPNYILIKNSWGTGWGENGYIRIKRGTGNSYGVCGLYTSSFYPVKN
The test can be described thus: Inhibition of papain assessed as ratio of pseudo-first-order inhibition rate constant to inhibitor concentration. Put shortly: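 Papain, about 0.29 mg/mL, incubated with inhibitor in 50 mM Hepes, 2.5 mM DTT, 2.5 mM EDTA, pH 7.5; aliquots taken over time into 53.7 µM Cbz-Phe-Arg-pNA; p-nitroanilide release read at 405 nm at room temperature; pseudo-first-order inactivation kinetics.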

For test [3], the target named is T3, Caspase-3 (Homo sapiens) (UniProt P42574).
T3 sequence (whole entry): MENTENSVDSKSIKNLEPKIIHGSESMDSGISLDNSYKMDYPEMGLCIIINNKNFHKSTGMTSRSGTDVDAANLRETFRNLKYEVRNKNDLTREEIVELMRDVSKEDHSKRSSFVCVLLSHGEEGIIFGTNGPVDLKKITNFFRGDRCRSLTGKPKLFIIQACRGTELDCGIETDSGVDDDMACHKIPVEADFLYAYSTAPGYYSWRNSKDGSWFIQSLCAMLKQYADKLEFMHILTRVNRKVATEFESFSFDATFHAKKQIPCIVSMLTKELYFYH
Description: Inhibition of caspase 3 assessed as ratio of pseudo-first-order inhibition rate constant to inhibitor concentration. Put shortly: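 Caspase-3 (1 nM final) preactivated 10 min at 37 °C in 40 mM Pipes, 200 mM NaCl, 0.2% CHAPS, 20% sucrose mixed 1:1 with 20 mM DTT, pH 7.2; enzyme added to inhibitor plus Ac-Asp-Glu-Val-Asp-AMC; progress curves 20 min at 37 °C (ex 360, em 465 nm); duplicates; rates corrected for substrate (KM 9.7 µM).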

A short description of test [4]: Inhibition of Ixodes ricinus AE expressed in Pichia pastoris after 20 mins. In short, it runs like this: (§1)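 Recombinant AE zymogens expressed in Pichia pastoris; SmAE and TvAE1 autoactivated in 0.5 M sodium acetate, 4 mM DTT, pH 4.5, 37 °C, 3 h to overnight; IrAE used without activation. Buffer 0.1 M citrate phosphate, 4 mM DTT, pH 6.8 (SmAE, TvAE1) or pH 5.5 (IrAE). Inhibitor 2.0–0.0002 µM final, 20 min preincubation at room temperature; 10 µM final Cbz-Ala-Ala-Asn-AMC, 20 min; IC50 from RFU/min vs concentration.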

Test [5] addresses T4, Calpain-1 catalytic subunit (Homo sapiens) (UniProt P07384).
T4 sequence (whole entry): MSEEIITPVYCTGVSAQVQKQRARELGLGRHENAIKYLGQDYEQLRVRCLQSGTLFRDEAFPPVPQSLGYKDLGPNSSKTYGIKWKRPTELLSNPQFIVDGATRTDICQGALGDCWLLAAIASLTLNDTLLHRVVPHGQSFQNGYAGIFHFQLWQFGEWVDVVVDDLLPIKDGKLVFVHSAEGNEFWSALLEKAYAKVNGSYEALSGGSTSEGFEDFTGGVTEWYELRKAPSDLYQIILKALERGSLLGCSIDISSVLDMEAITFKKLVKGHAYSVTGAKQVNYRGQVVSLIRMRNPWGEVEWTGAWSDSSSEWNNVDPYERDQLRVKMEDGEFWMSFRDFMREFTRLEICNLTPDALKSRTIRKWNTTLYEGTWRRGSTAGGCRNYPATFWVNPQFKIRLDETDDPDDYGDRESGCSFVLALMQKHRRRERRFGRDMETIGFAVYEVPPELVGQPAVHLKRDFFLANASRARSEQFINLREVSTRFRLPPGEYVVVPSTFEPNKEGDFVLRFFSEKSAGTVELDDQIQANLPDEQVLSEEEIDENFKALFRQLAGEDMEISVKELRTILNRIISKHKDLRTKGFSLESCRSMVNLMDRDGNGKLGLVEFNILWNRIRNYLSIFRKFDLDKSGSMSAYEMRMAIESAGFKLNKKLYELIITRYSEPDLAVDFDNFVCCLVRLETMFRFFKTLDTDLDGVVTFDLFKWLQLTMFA
The test can be described thus: Inhibition of calpain 1 assessed as ratio of pseudo-first-order inhibition rate constant to inhibitor concentration.

Test [6] is described as follows: Inhibition of Schistosoma mansoni AE expressed in Pichia pastoris after 20 mins. In short, it runs like this: as §1

As for `C[C@H](NC(=O)OCc1ccccc1)C(=O)N[C@@H](C)C(=O)NN(CC(N)=O)C(=O)/C=C/C(=O)N(C)Cc1ccccc1`, the outcome in test [1], in test [2], in test [3] and in test [5] was inactive. This molecule also showed an IC50 in test [4] of under 1 nM.
As for `CCOC(=O)/C=C/C(=O)N(CC(N)=O)NC(=O)[C@H](C)NC(=O)[C@H](C)NC(=O)OCc1ccccc1`, the IC50 in test [6] turned out to be 31 nM; in test [4], 4.5 nM. In addition, the result in test [1], in test [2], in test [3] and in test [5] was inactive.
As to `C[C@H](NC(=O)OCc1ccccc1)C(=O)N[C@@H](C)C(=O)NN(CC(N)=O)C(=O)/C=C/C(=O)N(C)Cc1cccc2ccccc12`, the concentration for half-maximal inhibition (IC50) in test [6] turned out to be 35 nM; in test [4], 5.5 nM. Moreover, the outcome in test [1], in test [2], in test [3] and in test [5] was inactive.
`C[C@H](NC(=O)OCc1ccccc1)C(=O)N[C@@H](C)C(=O)NN(CC(N)=O)C(=O)/C=C/C(=O)N(Cc1ccccc1)Cc1ccccc1`: the concentration for half-maximal inhibition (IC50) in test [6] is 45 nM; in test [4] it was 450 nM. The outcome in test [1] and in test [3] was inactive. Also, the Ratio was 1 M⁻¹ s⁻¹ in test [2] and under 1 M⁻¹ s⁻¹ in test [5].

Broadly, the IC50 is the concentration that gives 50% inhibition.
